Data published in ChEMBL document CHEMBL4765234 (J Med Chem, 2016).
Activity calls are given as the source filed them. The rule behind the calls is not given here.

Legend:
[1] = target: T1, Peroxisome proliferator-activated receptor delta (Homo sapiens) (UniProt Q03181); test: Displacement of [3H]-[…] from PPARdelta (unknown origin) expressed in baculovirus infected Sf9 insect cells upto 30 uM measured after 10 hrs by microbeta scintillation counting analysis; settings: dose microM <=30, time 10.0 hrs
T1 sequence (whole entry): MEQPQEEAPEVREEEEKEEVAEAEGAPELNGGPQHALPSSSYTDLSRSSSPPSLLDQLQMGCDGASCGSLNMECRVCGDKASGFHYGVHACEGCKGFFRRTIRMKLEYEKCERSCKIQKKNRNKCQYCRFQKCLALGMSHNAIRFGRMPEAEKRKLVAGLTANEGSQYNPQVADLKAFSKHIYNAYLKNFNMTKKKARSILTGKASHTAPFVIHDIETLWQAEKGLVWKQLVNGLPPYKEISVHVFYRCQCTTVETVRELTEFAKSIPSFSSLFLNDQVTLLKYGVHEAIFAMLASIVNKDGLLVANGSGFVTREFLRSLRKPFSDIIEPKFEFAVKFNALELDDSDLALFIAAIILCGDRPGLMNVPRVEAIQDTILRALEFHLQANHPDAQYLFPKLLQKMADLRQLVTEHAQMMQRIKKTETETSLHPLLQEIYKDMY
Procedure, shortened: (§1)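 Scintillation proximity assay. Sf9 lysates with baculovirus-expressed PPARα (0.3 μg), PPARδ (0.5 μg) or PPARγ (1.25 μg), each with RXRα, were bound via biotinylated DR2 oligo (0.126 nM) to streptavidin yttrium silicate beads. Buffer was HEPES pH 7.8 with KCl, MgCl2, DTT, CHAPS, 14% glycerol and salmon sperm DNA. A 3H reference agonist ligand was used, with 11 compound concentrations, for 10 h. Nonspecific binding was defined with 10000 nM unlabeled reference. Ki was derived from IC50.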

[2] = target: T2, Free fatty acid receptor 1 (Homo sapiens, UniProt O14842); test: Agonist activity at human recombinant full-length Prolink-tagged GPR40 fused with EA-tagged beta-arrestin expressed in human HEK293 cells assessed as induction of beta-arrestin recruitment measured after 90 mins by beta-galactosidase based PathHunter assay; format: cell-based
T2 sequence (O14842 whole entry, the tested form may be a part): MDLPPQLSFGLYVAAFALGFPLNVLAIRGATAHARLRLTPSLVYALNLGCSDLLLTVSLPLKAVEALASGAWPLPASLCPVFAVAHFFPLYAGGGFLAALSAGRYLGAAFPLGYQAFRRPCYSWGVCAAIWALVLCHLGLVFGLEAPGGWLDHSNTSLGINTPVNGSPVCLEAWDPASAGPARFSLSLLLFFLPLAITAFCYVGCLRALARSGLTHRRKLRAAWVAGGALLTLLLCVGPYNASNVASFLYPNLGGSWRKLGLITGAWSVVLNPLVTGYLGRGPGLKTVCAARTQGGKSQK
Procedure, shortened: (§2)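 PathHunter β-gal complementation. Cells were incubated overnight at 5000/well in medium with 1% heat-inactivated FBS. Compound was added as a 20-point 2-fold series from a top final of 100 μM (1% DMSO) for 90 min at 37 °C, followed by detection reagents and chemiluminescence read after 1 h at rt.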

[3] = target: T2, Free fatty acid receptor 1; test: Displacement of [3H]-(S)-2-(6-((2',6'-dimethyl-4'-(3-(methylsulfonyl)propoxy)biphenyl-3-yl)methoxy)-2,3-dihydrobenzofuran-3-yl)acetic acid from human recombinant full-length GPR40 expressed in human HEK293 cell membrane assessed as dissociation constant measured after 2 hrs by radioligand competitive assay; format: cell membranes
[4] = target: T2, Free fatty acid receptor 1; test: Displacement of [3H]-TAK-875 from human recombinant full-length GPR40 expressed in human HEK293 cell membrane incubated for 2 hrs by solid scintillation counting method; format: cell membranes; settings: for Activity: filed as agonist
[5] = target: Free fatty acid receptor 1 (Rattus norvegicus) (UniProt Q8K3T4); test: Agonist activity at GPR40 in Sprague-Dawley rat pancreatic islets assessed as induction of glucose-mediated insulin secretion measured after 90 mins in EBSS buffer by ELISA; format: tissue-based; settings: Pancreatic islet
Chain of Free fatty acid receptor 1 (Rattus norvegicus) (Q8K3T4 whole entry, the tested form may be a part): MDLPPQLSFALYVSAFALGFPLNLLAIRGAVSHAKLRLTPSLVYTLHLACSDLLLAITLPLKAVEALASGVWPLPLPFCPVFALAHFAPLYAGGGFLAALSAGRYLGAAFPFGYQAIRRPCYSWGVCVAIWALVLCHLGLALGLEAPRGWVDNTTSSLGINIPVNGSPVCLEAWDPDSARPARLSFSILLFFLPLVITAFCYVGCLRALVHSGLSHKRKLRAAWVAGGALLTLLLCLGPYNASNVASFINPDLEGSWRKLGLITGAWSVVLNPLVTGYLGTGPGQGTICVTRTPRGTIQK
Procedure, shortened: (§3)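 Glucose-dependent insulin secretion in mouse MIN6 cells or rat islet cells, scored as secretion above the glucose-alone level.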

[6] = Dissociation constant, pKa1 of compound by potentiometric method; format: physicochemical
Procedure, shortened: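 pKa values measured potentiometrically.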

[7] = target: T3, Peroxisome proliferator-activated receptor gamma (Homo sapiens) (UniProt P37231); test: Displacement of [3H]-[…] from PPARgamma (unknown origin) expressed in baculovirus infected Sf9 insect cells upto 30 uM measured after 10 hrs by microbeta scintillation counting analysis; settings: dose microM <=30, time 10.0 hrs; procedure, shortened: as §1
T3 sequence (whole entry): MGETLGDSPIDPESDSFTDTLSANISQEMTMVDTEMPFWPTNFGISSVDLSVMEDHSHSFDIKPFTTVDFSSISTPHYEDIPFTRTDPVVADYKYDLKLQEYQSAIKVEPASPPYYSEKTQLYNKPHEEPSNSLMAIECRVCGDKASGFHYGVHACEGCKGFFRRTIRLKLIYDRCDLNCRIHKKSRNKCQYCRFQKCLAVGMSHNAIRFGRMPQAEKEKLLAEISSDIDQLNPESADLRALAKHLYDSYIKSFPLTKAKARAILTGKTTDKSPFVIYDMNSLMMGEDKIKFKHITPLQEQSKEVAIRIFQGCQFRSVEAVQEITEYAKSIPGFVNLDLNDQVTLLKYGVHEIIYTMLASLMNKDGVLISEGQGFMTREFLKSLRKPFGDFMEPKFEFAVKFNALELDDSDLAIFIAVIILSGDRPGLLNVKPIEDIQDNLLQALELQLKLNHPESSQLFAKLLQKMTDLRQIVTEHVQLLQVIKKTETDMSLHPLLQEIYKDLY

[8] = target: T2, Free fatty acid receptor 1; test: Agonist activity at human recombinant full-length Prolink-tagged GPR40 fused with EA-tagged beta-arrestin expressed in human HEK293 cells assessed as induction of beta-arrestin recruitment measured after 90 mins by beta-galactosidase based PathHunter assay relative to control; format: cell-based; settings: filed as agonist; procedure, shortened: as §2
[9] = target: T2, Free fatty acid receptor 1; test: Agonist activity at human recombinant full length GPR40 overexpressed in human HEK293 cells assessed as increase in inositol phosphate accumulation in presence of terbium cryptate-labeled anti IP1/d2-labelled IP1 measured after 120 mins by HTRF assay; format: functional, cell-based
Procedure, shortened: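 HEK293 hGPR40 cells (20K/well) were cultured overnight, washed, and held in IP1 stimulation buffer. IP-1 was measured by competitive HTRF immunoassay with terbium cryptate anti-IP1 mAb and d2-labelled IP1.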

[10] = target: T2, Free fatty acid receptor 1; test: Displacement of [3H]-(S)-2-(6-((2',6'-dimethyl-4'-(3-(methylsulfonyl)propoxy)biphenyl-3-yl)methoxy)-2,3-dihydrobenzofuran-3-yl)acetic acid from human recombinant full-length GPR40 expressed in human HEK293 cell membrane assessed as residence time by radioligand competitive assay; format: cell membranes; settings: filed as agonist
Procedure, shortened: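 Residence time came from competitive association kinetics. [3H]-radioligand binding to human GPR40 HEK293 membranes (5 μg, rt, Tris/Ca/Mg/0.1% BSA buffer) was measured at time points over 0–3 h, with and without several concentrations of unlabeled test compound. Fits used association and dissociation rates of the radioligand from independent kinetic experiments.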

[11] = target: Free fatty acid receptor 1 (Rattus norvegicus) (UniProt Q8K3T4); test: Agonist activity at Prolink-tagged rat GPR40 fused with EA-tagged beta-arrestin expressed in human U2OS cells assessed as induction of beta-arrestin recruitment measured after 90 mins by beta-galactosidase based PathHunter assay relative to control; format: cell-based; settings: filed as agonist; procedure, shortened: as §2
[12] = target: Free fatty acid receptor 1 (Rattus norvegicus, UniProt Q8K3T4); test: Agonist activity at Prolink-tagged rat GPR40 fused with EA-tagged beta-arrestin expressed in human U2OS cells assessed as induction of beta-arrestin recruitment measured after 90 mins by beta-galactosidase based PathHunter assay; format: cell-based; procedure, shortened: as §2
Chain of Free fatty acid receptor 1 (Rattus norvegicus, UniProt Q8K3T4) (Q8K3T4 whole entry, the tested form may be a part): as the sequence (Q8K3T4 whole entry, the tested form may be a part) above

[13] = target: Free fatty acid receptor 1 (Mus musculus) (UniProt Q76JU9); test: Agonist activity at GPR40 in mouse MIN6 cells assessed as induction of glucose-mediated insulin secretion incubated for 2 hrs by ELISA; format: cell-based; procedure, shortened: as §3
Chain of Free fatty acid receptor 1 (Mus musculus) (Q76JU9 whole entry, the tested form may be a part): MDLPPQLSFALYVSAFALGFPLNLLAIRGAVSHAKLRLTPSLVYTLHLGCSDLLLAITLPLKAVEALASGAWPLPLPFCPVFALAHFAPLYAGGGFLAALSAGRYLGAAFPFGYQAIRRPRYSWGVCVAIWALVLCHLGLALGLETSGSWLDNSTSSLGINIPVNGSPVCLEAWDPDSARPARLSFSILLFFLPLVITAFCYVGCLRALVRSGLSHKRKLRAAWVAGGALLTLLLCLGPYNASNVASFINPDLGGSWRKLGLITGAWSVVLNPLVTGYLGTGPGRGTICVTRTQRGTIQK

[14] = target: Free fatty acid receptor 1 (Mus musculus) (UniProt Q76JU9); test: Agonist activity at Prolink-tagged mouse GPR40 fused with EA-tagged beta-arrestin expressed in human U2OS cells assessed as induction of beta-arrestin recruitment measured after 90 mins by beta-galactosidase based PathHunter assay relative to control; format: cell-based; settings: filed as agonist; procedure, shortened: as §2

| Compound | Activity [1] | EC50 [2] [nM] | Kd [3] [nM] | Ki [4] [nM] | Activity ([5]; filed as agonist) | pKa [6] | Activity [7] | Emax [8] [%] | EC50 [9] [nM] | TIME [10] [h] | Emax [11] [%] | EC50 [12] [nM] | Activity ([13]; filed as agonist) | Emax [14] [%] | Activity [4] | Activity [5] | Activity [13] |
| --- | --- | --- | --- | --- | --- | --- | --- | --- | --- | --- | --- | --- | --- | --- | --- | --- | --- |
| CC#C[C@@H](CC(=O)O)c1ccc(OCc2ccc(CN3CCC4(CC3)CN(C)c3ccccc34)cc2)cc1 | inactive | 56 | 9.5 | 11 | Active | 4.3 | inactive | 134 | 12 | 0.783 | 126 | 5.5 | Active | 131 | – | – | – |
| CC#C[C@@H](CC(=O)O)c1ccc(OCc2ccc(CN3CCC4(CCc5ccccc54)CC3)s2)cc1 | inactive | 7.9 | 3.5 | 8.2 | Active | 3.4 | inactive | 121 | 6.1 | 1.03 | 108 | 1.7 | Active | 126 | Dose-dependent effect | – | – |
| CC#C[C@@H](CC(=O)O)c1ccc(OCc2ccc(CN3CCC4(C=Cc5ccccc54)CC3)s2)cc1 | inactive | 5.3 | 2 | 4.8 | Active | 4.2 | inactive | 116 | 0.6 | 0.667 | 113 | 0.93 | Active | 119 | – | – | – |
| CC#C[C@@H](CC(=O)O)c1ccc(OCc2ccc(CN3CCC4(C=Cc5ccccc54)CC3)cc2)cc1 [LY2881835] | inactive | – | 2.5 | – | Active | 4.1 | inactive | 137 | 1.2 | 2 | 124 | – | Active | 133 | Dose-dependent effect | – | – |
| O=C(O)C[C@@H](c1ccc(OCc2ccc3nc(-c4ccccc4)nn3c2)cc1)c1ccon1 | inactive | 600 | 37 | 79 | – | 1.9 | inactive | 141 | 68 | 0.367 | 61 | 14000 | – | 98 | – | inactive | inactive |
| CC#C[C@@H](CC(=O)O)c1ccc(OCc2ccc(CN3CCCc4cccc(OC)c43)s2)cc1 | – | 7 | – | – | – | 3.4 | – | 139 | – | – | 121 | 3 | – | 137 | Dose-dependent effect | – | – |
| O=C(O)CCc1ccc(OCc2ccc(CN3CCC4(C=Cc5ccccc54)CC3)cc2)cc1F | inactive | 340 | 58 | 68 | – | 3.9 | inactive | 144 | 39 | 0.2 | 114 | 160 | – | 127 | – | inactive | inactive |
| CC#C[C@@H](CC(=O)O)c1ccc(OCc2ccc(CN3CCC4(CCc5ccccc54)CC3)cc2)cc1 | inactive | 11 | 2.2 | 4.6 | Active | 4.6 | inactive | 137 | 6.2 | 1.1 | 135 | 1.3 | Active | 135 | – | – | – |
